# Screens deposited in PubChem by several laboratories.
# Insulin prom up – insulin promoter activators in MIN6 cells, imaging, high-content screening, mouse beta cells; AID 1625, 2009; z-score at 5 µM; MIN6 insulin promoter-GFP reporter; hits give high values; 0.3% of 190,000 active;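 active = z-score above 3 at 5 µM with at least 500 cells counted in the well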
# Yeast life ext – compounds extending yeast replicative lifespan, primary screen, S. cerevisiae, OD615; S. cerevisiae growth with nicotinamide; deaD strain in restrictive glucose medium; inhibition of the nicotinamide effect, % at 10 µM; 0.68% of 130,000 active; AID 775, 2007;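 active = inhibition above a set limit, placed 3 SD over the median of all compounds, cut at about 26% in these data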;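 note: 0% = nicotinamide-treated wells and 100% = cells grown without nicotinamide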
#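 Assay system: engineered S. cerevisiae DeaD replicative-lifespan strain, galactose-grown log-phase cells; medium: restrictive CSMM-D dextrose medium; also added: nicotinamide, 1.5 mM, co-present with compound; schedule: 48 h compound exposure at 30 °C, humidified; detection: absorbance at 615 nm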
# BB579 growth dn – growth inhibitors of yeast BB579 in restrictive medium, primary screen, yeast lifespan-shortening project, S. cerevisiae; OD615, 48 h; inhibition, % at 10 µM; 0.51% of 140,000 active; AID 804, 2007;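 active = inhibition above a set limit, 3 SD over the mean compound inhibition, cut at about 44% in these data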
#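 Assay system: S. cerevisiae DeaD strain BB579 yeast. Medium: CSMM-D restrictive synthetic medium containing dextrose (glucose). Times: 4 h cell preincubation, 48 h compound exposure, 30 °C humidified. Signal: OD615 turbidity measurement. Benchmarks: positive control amphotericin B 10 µg/mL.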
# INS promoter inh – inhibitors of insulin promoter-driven GFP, primary screen, imaging, TRM-6 cells (human fetal islet line), eGFP reporter, cell count | inhibition, % at 2 µM | reporter expression induced with tamoxifen | AID 1273, 2008 | 0.9% of 130,000 active;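 active = inhibition above the mean plus 3 SD, with well images judged a real hit on visual review, cut at about 60% in these data, passing the limit was not always enough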
# RAM network inh – inhibitors of the yeast RAM network, primary screen, dse1pr::URA3 reporter, 5-FOA selection; AID 868, 2007; 1.8% of 190,000 active; S. cerevisiae dse1pr::URA3 reporter, 5-FOA growth OD615, 2 d; analog-sensitive cbk1-as2 kinase mutant strain; inhibition, % at 50 µM;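 active = inhibition above a set limit, 3 SD over mean compound inhibition, cut at about 8.4% in these data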;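 note: 0% = DMSO-only wells with no growth and 100% = 10 µM 1-NA-PP1 full growth; inhibition rescues growth on 5-FOA so higher OD means more RAM inhibition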
# * = called active by the depositor; ? = inconclusive; . = no result given. Rows were chosen to be rich in hits. Some 3.1% of all compounds tested hit in one or more screens of this group.
SMILES,Insulin prom up,Yeast life ext,BB579 growth dn,INS promoter inh,RAM network inh
CC(C)CC(=O)NS(=O)(=O)c1ccc(NS(C)(=O)=O)cc1,0.48,.,.,.,-1
CC(C)(C)c1cc(NC(=O)c2ccco2)n(-c2ccccc2)n1,0.05,.,.,-26,3
COc1cc([N+](=O)[O-])cc2cc(C(=O)N3CCN=C3c3ccccc3)c(=O)oc12,-0.61,.,.,8,8.9*
CC1=C(C#N)C(NC(=O)c2ccccc2Cl)(C(F)(F)F)C(=O)N1 (configuration not stated),0.09,-4,3,-38,2
COC(=O)CN1C(=S)N(Cc2ccccc2)C(=O)C1CC(=O)Nc1ccc(OC)cc1 (configuration not stated),.,-2,-35,80*,0
Cc1ccc(N=Nc2ccc(O)c3ncccc23)cc1,?,0,55*,-123,3
Cc1noc(C)c1CSc1nnc(-c2c[nH]c3ccccc23)n1-c1ccc(Cl)cc1,-0.06,-1,-32,0,9.4*
O=C(CSc1nnc(-c2ccco2)o1)c1ccc[nH]1,0.69,.,.,-67,0
CC1(C)CC(=O)C(C(C2=C(O)CC(C)(C)CC2=O)c2ccc(Br)s2)C(=O)C1 (configuration not stated),0.08,30*,-8,.,-1
COc1ccc(C)cc1NC(=O)C(OC(=O)c1cc(C)oc1C)c1ccccc1 (configuration not stated),-0.77,5,-13,.,11*
NC(=O)COC(=O)c1ccccc1Nc1ccc(SC(F)F)cc1,0.13,-4,9,3,-1
CCCCCn1c(SCC(=O)OCC)nc2cc(C(=O)NCc3ccco3)ccc2c1=O,-1.1,-1,-33,-29,11*
O=C1CCCN1CCCNc1ncnc2c1[nH]c1ccc(Cl)cc12,-0.88,-25,-41,81*,0
CCOC(=O)c1ccc(N=c2sc(C(=O)OC)cc(=O)n2Cc2ccco2)cc1,0.09,-4,-13,.,8.6*
NS(=O)(=O)c1ccc(NC(=S)NC(=O)c2ccc3c(c2)OCO3)cc1,-0.42,.,.,.,4
COC(=O)c1ccccc1NC(=S)NC(=O)COc1ccccc1Cl,0.06,-23,-17,44,4
COc1ccc(CCNC(=O)c2c(O)c3cccc4c3n(c2=O)CC4)cc1,0.05,30,-55,40,8.5*
Cc1nc(SCc2ccc([N+](=O)[O-])cc2)nc2ccccc12,-0.47,-13,2,-4,9.5*
COc1ccc(C(=O)Cn2c(NCCO)nc3ccccc32)cc1,.,.,.,-8,2
CCCn1c(SCC(=O)Nc2ccc(C(=O)Nc3ccccc3OC)cc2)n[nH]c1=O,-0.35,.,.,-7,9.2*
O=C(CSc1nnc(Cc2cccs2)n1Cc1ccco1)Nc1cccc(Cl)c1,0.56,-16,-32,-16,3
CCSC1=N/C(=C\c2cccnc2)C(=O)N1c1ccccc1,-0.37,1,-47,-18,0
COc1ccc(N(C(=O)CCl)C(C(=O)NCCc2ccccc2)c2cccs2)cc1Cl (configuration not stated),-1.6,-7,-41,-257,1
Cc1ccc2[nH]c3c(N4CCCCCC4)ncnc3c2c1,-3.6,-28,-18,62,1
CCOc1cc(CNCC2CCCN2CC)cc(Cl)c1OC (configuration not stated),.,.,.,-345,0
SMILES,Insulin prom up,Yeast life ext,BB579 growth dn,INS promoter inh,RAM network inh
Cc1occc1C(=O)Nc1c(F)c(F)c(F)c(F)c1F,.,7,-42,-27,0
CCN(CC)S(=O)(=O)c1ccc(NC(=O)C2c3ccccc3Oc3ccccc32)cc1,.,3,-54,-50,8.6*
Cc1ccccc1NC(=O)/C(C#N)=C/c1ccsc1,-0.07,-7,-13,-38,3
CCOC(=O)c1csc(NC(=O)c2ccc(S(=O)(=O)N(C)C)cc2)n1,0.26,-11,-26,.,2
CN(C)c1nc(OCCOC(=O)COc2ccc(Cl)cc2Cl)nc(N(C)C)n1,0.92,-2,-47,-5,1
CC1=CC(C)(C)N(S(=O)(=O)c2ccc(F)cc2)c2ccc(C)cc21,.,8,-60,-7,6
O=C(CSc1ccc2nnc(CCNS(=O)(=O)c3ccccc3)n2n1)Nc1nc2ccccc2s1,-0.09,5,-11,-40,0
CCOC(=O)CSc1nnc(CCCCCN2C(=O)c3cccc4cccc(c34)C2=O)o1,-0.35,10,-60,-41,11*
COCCn1c(SCC(=O)Nc2cc(C)nn2-c2ccccc2)nnc1-c1ccncc1,0.06,2,-27,-50,0
O=C(O)/C=C/C(=O)Nc1ccccc1C(=O)OCC(=O)c1ccc2c(c1)OCCO2,0.69,.,.,56,1
O=c1cccc2n1Cc1cc3ccccc3nc1-2,0.15,-5,46*,33,1
CCOC(=O)c1c(-c2cccc([N+](=O)[O-])c2)csc1NC(=O)C1CC1,-0.24,-14,-45,.,6
O=C(Nc1ccn(Cc2ccccc2F)n1)c1ccc(COc2ccccc2Cl)cc1,-0.3,-1,-49,43,0
CCCN1C(=O)/C(=C/c2c(N3CCNC(=O)C3CC(=O)OC)nc3c(C)cccn3c2=O)SC1=S (configuration not stated),6.5*,.,.,.,.
CCOC(=O)C1=C(c2ccccc2)N=c2s/c(=C\c3ccco3)c(=O)n2C1c1cccs1 (configuration not stated),.,3,-38,.,5
CCSc1cc(C)nc2c(-c3ccccc3)cnn12,-0.51,.,.,.,.
COc1ccc(Cl)cc1NC(=O)CC(C)c1ccccc1 (configuration not stated),.,-9,21,-4,1
O=C1OC2(CCCCC2)OC(=O)C1=CNc1nc2ccccc2s1,0.19,69*,-42,-25,1
COc1cccc(/C=N/NC(=O)CCn2cnc3ccccc32)c1,3.7*,.,.,.,.
COc1ccc(C(=O)NC2CCN(C(=S)Nc3ccc(C)c(C)c3)CC2)cc1,.,5,-32,20,4
CCOC(=O)COc1ccc(/C=C/[N+](=O)[O-])c(OCC(=O)OCC)c1,-0.44,16,-8,.,4
C/C(=N\NC(=S)NCc1ccccc1)c1ccc2c(c1)OCCO2,-0.28,.,.,.,1
CC(C)c1ccc(OCc2ccc(C(=O)NN3CCN(C)CC3)o2)cc1,0.82,.,.,.,1
CCNc1nc(NC(C)C)nc(ON=C(C)C)n1,1.3,3,8,11,1
O=C(Oc1cc(=O)n2ccccc2n1)c1ccccc1,0.46,43*,-17,-33,-1
SMILES,Insulin prom up,Yeast life ext,BB579 growth dn,INS promoter inh,RAM network inh
Cc1cc(C)nc(NC(=NCCc2c[nH]c3ccccc23)NC(=O)c2ccco2)n1,.,-21,-52,-42,9.8*
CCN(CC)CCN(C(=O)c1ccc(S(=O)(=O)N2CCCCC2)cc1)c1nc2cc3c(cc2s1)OCO3,0.85,.,.,75*,-1
COc1ccc(CCNC(=O)CCc2ccc(S(=O)(=O)NC(C)C)cc2)cc1,-0.57,-3,5,71*,1
NNC(=O)c1ccc(COc2cccc3ccccc23)cc1,-0.31,-8,90*,.,-1
Cc1ccc2nc(SCc3cccc([N+](=O)[O-])c3)nc(C)c2c1,-0.27,3,-27,.,11*
Cc1ccc(S(=O)(=O)Nc2ccc(=O)n(Cc3ccc(Cl)c(Cl)c3)c2)cc1,3.3*,-7,-34,-23,6
COc1cccc(N(C(=O)Cn2nnc(-c3ccc(C)cc3)n2)C(C(=O)NC(C)(C)C)c2c[nH]c3ccccc23)c1 (configuration not stated),.,45*,-96,-30,5
